Reference: ChEMBL document CHEMBL4024779, “Novel Terminal Bipheny-Based Diapophytoene Desaturases (CrtN) Inhibitors as Anti-MRSA/VISR/LRSA Agents with Reduced hERG Activity” (J Med Chem, 2018)
The source made the active and inactive calls. The calls are words filed in the database; no cut-off is given here.

What was measured:
[1] = Half life in mouse at 2 mg/kg, iv administered as single dose by LC-MS/MS analysis; assay type: ADME, organism-based; details: in vivo
[2] = tested on: Staphylococcus aureus; test: In vivo anti-virulence activity against Staphylococcus aureus Newman infected in BALB/c mouse model assessed as reduction in bacterial load in kidney at 0.4 mg bid for 3.5 days administered orally 6 hrs post infection by serial dilution method relative to control; assay type: functional; set-up: scale not given: the % may be the effect or the level left
How it was run: (§1)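 Mice got 3.1 × 10^7 CFU S. aureus Newman by retro-orbital injection. Oral compound was given b.i.d. for 3.5 d, starting 6 h after infection. […] Log10 CFU was counted per kidney and per heart.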

[3] = tested on: Rattus norvegicus; test: Toxicity in Sprague-Dawley rat at 60 to 1000 mg/kg, po administered as single dose assessed as abnormal behavior measured during 2 weeks post administration; assay type: organism-based; details: in vivo, 336 h
How it was run: (§2)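 Rats, 30 in total, randomised into three groups. Each received a single oral dose of 60, 250 or 1000 mg/kg on day 1. Poisoning symptoms, mortality, behaviour, water and food consumption and body weight monitored immediately and over 2 weeks.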

[4] = AUC (0 to infinity) in Sprague-Dawley rat at 10 mg/kg, po administered as single dose by LC-MS/MS analysis; assay type: ADME, organism-based; set-up: dose 10 mg/kg, route oral, time infinity; details: in vivo
[5] = Tmax in Sprague-Dawley rat at 10 mg/kg, ip administered as single dose by LC-MS/MS analysis; assay type: ADME, organism-based; details: in vivo
[6] = target: T1, 4,4'-diapophytoene desaturase (4,4'-diaponeurosporene-forming) (Staphylococcus aureus (strain Mu50 / ATCC 700699)) (UniProt Q99R76); details: Staphylococcus aureus subsp. aureus Mu50; 1 uM
T1 sequence (whole entry): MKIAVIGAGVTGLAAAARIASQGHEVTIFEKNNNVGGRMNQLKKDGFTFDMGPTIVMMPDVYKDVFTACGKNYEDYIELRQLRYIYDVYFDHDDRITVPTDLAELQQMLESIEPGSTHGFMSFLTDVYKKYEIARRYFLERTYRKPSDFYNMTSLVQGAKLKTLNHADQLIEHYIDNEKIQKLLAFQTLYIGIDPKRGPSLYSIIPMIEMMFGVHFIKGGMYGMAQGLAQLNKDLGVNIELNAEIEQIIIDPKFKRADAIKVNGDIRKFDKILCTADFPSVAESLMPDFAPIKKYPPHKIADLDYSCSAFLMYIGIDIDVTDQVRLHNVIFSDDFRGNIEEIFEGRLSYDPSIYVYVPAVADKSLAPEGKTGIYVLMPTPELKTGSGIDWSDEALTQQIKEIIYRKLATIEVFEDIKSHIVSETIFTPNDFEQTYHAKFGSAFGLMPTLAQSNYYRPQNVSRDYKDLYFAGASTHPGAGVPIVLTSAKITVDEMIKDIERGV

[7] = tested on: Liver; test: (§3) Half life in human liver microsomes at 2 uM after 60 mins in presence of NADPH by LC-MS/MS method; assay type: ADME, microsome; details: microsomes, 1 h, 2 µM
[8] = target: T1, 4,4'-diapophytoene desaturase (4,4'-diaponeurosporene-forming) (Staphylococcus aureus (strain Mu50 / ATCC 700699)); details: Staphylococcus aureus subsp. aureus Mu50; 1 uM; remark: listed apart in the source
[9] = tested on: Staphylococcus aureus; test: In vivo anti-virulence activity against methicillin-resistant Staphylococcus aureus NF65Y infected in BALB/c mouse model assessed as reduction in bacterial load in heart at 0.1 mg bid for 3.5 days administered intraperitoneally 6 hrs post infection by serial dilution method relative to linezolid; assay type: functional, organism-based
How it was run: (§4)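 Mice infected retro-orbitally with S. aureus NF65Y (3.5 × 10^8 CFU) or XN108 (2.1 × 10^8 CFU). Test compound given i.p. b.i.d. starting 6 h post-infection. […] Log10 CFU per kidney and heart counted. Two-tailed Mann−Whitney test.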

[10] = tested on: Enterococcus faecium; test: Antibacterial activity against Enterococcus faecium after 24 hrs by broth dilution method; assay type: functional
[11] = tested on: Staphylococcus aureus; test: In vivo anti-virulence activity against methicillin-resistant Staphylococcus aureus Mu50 infected in BALB/c mouse model assessed as reduction in bacterial load in kidneys at 0.05 mg bid for 3.5 days administered intraperitoneally 6 hrs post infection by serial dilution method; assay type: functional; set-up: scale not given: the % may be the effect or the level left
[12] = tested on: Staphylococcus aureus; test: In vivo anti-virulence activity against methicillin-resistant Staphylococcus aureus LRSA56 infected in BALB/c mouse model assessed as reduction in bacterial load in heart at 0.1 mg bid for 3.5 days administered intraperitoneally 6 hrs post infection by serial dilution method relative to linezolid; assay type: functional; set-up: scale not given: the % may be the effect or the level left
How it was run: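 Mice were infected by retro-orbital injection with LRSA56 (5.0 × 10^7 CFU) or LRSA202 (7.0 × 10^7 CFU). Compound was given intraperitoneally 6 h after infection. […] Log10 CFU was counted in kidneys and hearts, with groups compared by two-tailed Mann-Whitney test.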

[13] = Inhibition of CrtN in methicillin-resistant Staphylococcus aureus LRSA205 assessed as reduction in staphyloxanthin levels after 48 hrs by spectrophotometric method-based pigment inhibition assay
[14] = tested on: Staphylococcus aureus; test: In vivo anti-virulence activity against Staphylococcus aureus Newman infected in BALB/c mouse model assessed as reduction in bacterial load in heart at 0.2 mg bid for 3.5 days administered orally 6 hrs post infection by serial dilution method relative to control; assay type: functional, organism-based; how it was run: as §1
[15] = tested on: Rattus norvegicus; test: Toxicity in Sprague-Dawley rat at 60 to 1000 mg/kg, po administered as single dose assessed as mortality measured during 2 weeks post administration; assay type: organism-based; details: in vivo, 336 h; how it was run: as §2
[16] = tested on: Staphylococcus aureus; test: Antibacterial activity against Staphylococcus aureus Newman after 24 hrs by broth dilution method; assay type: functional; details: Staphylococcus aureus, Newman, 24 h; read-out: MIC
[17] = Cmax in mouse at 2 mg/kg, iv administered as single dose by LC-MS/MS analysis; assay type: ADME, organism-based; set-up: dose 2 mg/kg, route intravenous; details: in vivo
[18] = Clearance in Sprague-Dawley rat at 5 mg/kg, iv administered as single dose by LC-MS/MS analysis; assay type: ADME, organism-based; details: in vivo
[19] = tested on: Rattus norvegicus; test: Toxicity in Sprague-Dawley rat at 60 to 1000 mg/kg, po administered as single dose assessed as mortality measured immediately post administration; assay type: organism-based; details: in vivo; how it was run: as §2
[20] = tested on: Staphylococcus aureus; test: In vivo anti-virulence activity against methicillin-resistant Staphylococcus aureus XN108 infected in BALB/c mouse model assessed as reduction in bacterial load in heart at 0.1 mg bid for 3.5 days administered intraperitoneally 6 hrs post infection by serial dilution method relative to linezolid; assay type: functional, organism-based; how it was run: as §4
[21] = tested on: Staphylococcus aureus; test: In vivo anti-virulence activity against Staphylococcus aureus Mu50 infected in BALB/c mouse model assessed as reduction in bacterial load in kidney at 0.2 mg bid for 3.5 days administered orally 6 hrs post infection by serial dilution method relative to control; assay type: functional, organism-based
How it was run: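 Mice were infected by retro-orbital injection with Mu50 (4.6 × 10^9 CFU) or NRS271 (3.5 × 10^8 CFU). Oral compound was given b.i.d. for 3.5 d, starting 6 h after infection. Log10 CFU was counted per kidney and per heart.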

[22] = tested on: Rattus norvegicus; test: Toxicity in Sprague-Dawley rat at 60 to 1000 mg/kg, po administered as single dose assessed as poisoning symptoms measured during 2 weeks post administration; assay type: organism-based; details: in vivo, 336 h; how it was run: as §2
[23] = tested on: Staphylococcus aureus; test: In vivo anti-virulence activity against methicillin-resistant Staphylococcus aureus NF65Y infected in BALB/c mouse model assessed as reduction in bacterial load in kidney at 0.1 mg bid for 3.5 days administered intraperitoneally 6 hrs post infection by serial dilution method relative to linezolid; assay type: functional, organism-based; how it was run: as §4
[24] = as §3; assay type: ADME, microsome; details: liver microsomes

For `CN(C/C=C/c1ccc(-c2ccccc2)cc1)Cc1coc2ccccc12.Cl`, the half-life [1] was 2.05 h, the Activity [2] was 90% and the Activity [3] was “Non-Toxic”. It also gave an AUC(0-inf) [4] of 930 ng·h/mL, a Tmax [5] of 3 h and a Survival [6] of 2.7%. For the same compound, the t1/2 [7] was 0.845 h, the Survival [8] was 0.4% and the Activity [9] was “Active”. The MIC [10] was > 500 µg/mL, the Activity [11] was >91.8% and the Activity [12] was >71.8%. For the same compound, the IC50 [13] was 10.5 nM, the Activity [14] was “inactive” and the Activity [15] was “Non-Toxic”. The MIC [16] was > 500 µg/mL, the Cmax [17] was 2230 ng/mL and the clearance [18] was 29.2 mL/min/kg. The Activity [19] was “Non-Toxic”, the Activity [20] was “Active” and the Activity [21] was “Active”. For the same compound, the Activity [22] was “Non-Toxic” and the Activity [23] was “Active”.

Work on `CN(C/C=C/c1ccc(-c2ccccc2)cc1)Cc1cccc2cc[nH]c12.Cl` yielded a half-life at 2 µM [24] of 1.56 h.
